According to ChEMBL document CHEMBL4041542, “Synthesis and biological characterisation of ester and amide derivatives of fusidic acid as antiplasmodial agents” (Bioorg Med Chem Lett, 2017):

Columns and labels:
Plasmodium falciparum [1] = assay: Potency index, ratio of fusidic acid IC50 to compound IC50 for chloroquine-sensitive Plasmodium falciparum NF54; assay type: functional
Method in brief: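 Chloroquine-sensitive P. falciparum NF54 was tested with the lactate dehydrogenase assay, using chloroquine and artesunate as reference drugs. The index is fusidic acid's IC50 divided by the compound's IC50, both against NF54.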

Plasmodium falciparum [2] = assay: Potency index, ratio of fusidic acid IC50 to compound IC50 for chloroquine-resistant Plasmodium falciparum K1; assay type: functional
CHO = assay: Cytotoxicity against CHO cells; assay type: cell-based; conditions: Cricetulus griseus
[3] = Selectivity index, ratio of IC50 for CHO cells to IC50 for chloroquine-sensitive Plasmodium falciparum NF54; assay type: toxicity; conditions: hamster, read-out: Ratio IC50
Method in brief: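 IC50 against Chinese hamster ovary cells (cytotoxicity) was divided by IC50 against P. falciparum NF54. NF54 IC50 came from the lactate dehydrogenase assay, with chloroquine and artesunate as references.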

Plasmodium falciparum [4] = assay: Antiplasmodial activity against chloroquine-resistant Plasmodium falciparum K1 by [3H]hypoxanthine incorporation assay; assay type: functional
Method in brief: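 Multidrug-resistant K1 strain of P. falciparum tested in vitro with a modified [3H]hypoxanthine incorporation assay. IC50 determined. Chloroquine and artesunate served as reference drugs in every experiment.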

Plasmodium falciparum [5] = assay: Antiplasmodial activity against chloroquine-sensitive Plasmodium falciparum NF54 by LDH assay; assay type: functional
Method in brief: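 In vitro test on the chloroquine-sensitive NF54 strain of P. falciparum, read out by the lactate dehydrogenase assay. Reported as IC50. Chloroquine and artesunate were included as reference drugs in all experiments.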

SMILES | Ratio IC50 (Plasmodium falciparum [1]) | Ratio IC50 (Plasmodium falciparum [2]) | IC50 (CHO) [nM] | selectivity ratio [3] | IC50 (Plasmodium falciparum [4]) [nM] | IC50 (Plasmodium falciparum [5]) [nM]
CC(=O)O[C@H]1C[C@@]2(C)[C@@H](C[C@@H](O)[C@H]3[C@@]4(C)CC[C@@H](O)[C@@H](C)[C@@H]4CC[C@@]32C)/C1=C(\CCC=C(C)C)C(=O)Oc1ccc2ccccc2c1 | 4 - 49 | 5 - 17 | > 155000 | > 48 | 1700 | 3200
CC(=O)O[C@H]1C[C@@]2(C)[C@@H](C[C@@H](O)[C@H]3[C@@]4(C)CC[C@@H](O)[C@@H](C)[C@@H]4CC[C@@]32C)/C1=C(\CCC=C(C)C)C(=O)Oc1ccc(Cl)c(Cl)c1 | 4 - 49 | 5 - 17 | 95000 | 26 | 2200 | 3600
CCCCCCCCCCCCOC(=O)/C(CCC=C(C)C)=C1\[C@@H](OC(C)=O)C[C@@]2(C)[C@H]1C[C@@H](O)[C@H]1[C@@]3(C)CC[C@@H](O)[C@@H](C)[C@@H]3CC[C@@]12C |  |  | > 146000 |  | > 14600 | > 100000
CC(=O)O[C@H]1C[C@@]2(C)[C@@H](C[C@@H](O)[C@H]3[C@@]4(C)CC[C@@H](O)[C@@H](C)[C@@H]4CC[C@@]32C)/C1=C(\CCC=C(C)C)C(=O)Oc1ccc(Br)cc1 | 20 - 28 | 12 - 14 | 95300 | 45 | 1600 | 2100
CC(=O)O[C@H]1C[C@@]2(C)[C@@H](C[C@@H](O)[C@H]3[C@@]4(C)CC[C@@H](O)[C@@H](C)[C@@H]4CC[C@@]32C)/C1=C(\CCC=C(C)C)C(=O)Oc1ccc(F)cc1 | 20 - 28 | 12 - 14 | 79400 | 27 | 1400 | 2900
CC(=O)O[C@H]1C[C@@]2(C)[C@@H](C[C@@H](O)[C@H]3[C@@]4(C)CC[C@@H](O)[C@@H](C)[C@@H]4CC[C@@]32C)/C1=C(\CCC=C(C)C)C(=O)Oc1cc(C)ccc1C | 4 - 49 | 5 - 17 | 103000 | 34 | 1400 | 3000
CC(=O)O[C@H]1C[C@@]2(C)[C@@H](C[C@@H](O)[C@H]3[C@@]4(C)CC[C@@H](O)[C@@H](C)[C@@H]4CC[C@@]32C)/C1=C(\CCC=C(C)C)C(=O)Oc1cccc(Cl)c1 | 4 - 49 | 5 - 17 | 87700 | 63 | 1200 | 1400
CC(=O)O[C@H]1C[C@@]2(C)[C@@H](C[C@@H](O)[C@H]3[C@@]4(C)CC[C@@H](O)[C@@H](C)[C@@H]4CC[C@@]32C)/C1=C(\CCC=C(C)C)C(=O)Oc1ccc(Cl)cc1 | 20 - 28 | 12 - 14 | 71600 | 31 | 1400 | 2300
COc1cccc(OC(=O)/C(CCC=C(C)C)=C2\[C@@H](OC(C)=O)C[C@@]3(C)[C@H]2C[C@@H](O)[C@H]2[C@@]4(C)CC[C@@H](O)[C@@H](C)[C@@H]4CC[C@@]23C)c1 | 4 - 49 | 5 - 17 | 86400 | 48 | 1300 | 1800
CC(=O)O[C@H]1C[C@@]2(C)[C@@H](C[C@@H](O)[C@H]3[C@@]4(C)CC[C@@H](O)[C@@H](C)[C@@H]4CC[C@@]32C)/C1=C(\CCC=C(C)C)C(=O)Oc1ccc(Cl)cc1Cl | 4 - 49 | 5 - 17 | 99700 | 28 | 1700 | 3500
CC(=O)O[C@H]1C[C@@]2(C)[C@@H](C[C@@H](O)[C@H]3[C@@]4(C)CC[C@@H](O)[C@@H](C)[C@@H]4CC[C@@]32C)/C1=C(\CCC=C(C)C)C(=O)Oc1ccc(C)cc1C | 4 - 49 | 5 - 17 | 98900 | 41 | 1400 | 2400
CCCCCCCCCCCCCCOC(=O)/C(CCC=C(C)C)=C1\[C@@H](OC(C)=O)C[C@@]2(C)[C@H]1C[C@@H](O)[C@H]1[C@@]3(C)CC[C@@H](O)[C@@H](C)[C@@H]3CC[C@@]12C |  |  | > 140000 |  | > 14000 | > 100000
CCCCCCCCCCCCCCCCNC(=O)/C(CCC=C(C)C)=C1\[C@@H](OC(C)=O)C[C@@]2(C)[C@H]1C[C@@H](O)[C@H]1[C@@]3(C)CC[C@@H](O)[C@@H](C)[C@@H]3CC[C@@]12C |  |  | > 135000 |  | > 13500 | > 100000
CC(=O)O[C@H]1C[C@@]2(C)[C@@H](C[C@@H](O)[C@H]3[C@@]4(C)CC[C@@H](O)[C@@H](C)[C@@H]4CC[C@@]32C)/C1=C(\CCC=C(C)C)C(=O)Oc1cccc(F)c1 | 4 - 49 | 5 - 17 | 89400 | 34 | 2000 | 2600
CC(=O)O[C@H]1C[C@@]2(C)[C@@H](C[C@@H](O)[C@H]3[C@@]4(C)CC[C@@H](O)[C@@H](C)[C@@H]4CC[C@@]32C)/C1=C(\CCC=C(C)C)C(=O)Oc1cc(F)cc(F)c1 | 4 - 49 | 5 - 17 | 96700 | 21 |  | 4700
CC(=O)O[C@H]1C[C@@]2(C)[C@@H](C[C@@H](O)[C@H]3[C@@]4(C)CC[C@@H](O)[C@@H](C)[C@@H]4CC[C@@]32C)/C1=C(\CCC=C(C)C)C(=O)Oc1cccc(Br)c1 | 4 - 49 | 5 - 17 | 98300 | 38 | 1600 | 2600
CC(=O)O[C@H]1C[C@@]2(C)[C@@H](C[C@@H](O)[C@H]3[C@@]4(C)CC[C@@H](O)[C@@H](C)[C@@H]4CC[C@@]32C)/C1=C(\CCC=C(C)C)C(=O)Oc1cc(Cl)cc(Cl)c1 | 4 - 49 | 5 - 17 | 81900 | 41 | 1100 | 2000
CCCCOC(=O)/C(CCC=C(C)C)=C1\[C@@H](OC(C)=O)C[C@@]2(C)[C@H]1C[C@@H](O)[C@H]1[C@@]3(C)CC[C@@H](O)[C@@H](C)[C@@H]3CC[C@@]12C | 4 - 49 | 5 - 17 | 37400 | 13 | 1500 | 2900
CCCCCCCCCCCCCCCCOC(=O)/C(CCC=C(C)C)=C1\[C@@H](OC(C)=O)C[C@@]2(C)[C@H]1C[C@@H](O)[C@H]1[C@@]3(C)CC[C@@H](O)[C@@H](C)[C@@H]3CC[C@@]12C |  |  | > 135000 |  | > 13500 | > 100000
C[C@H]1[C@H](OC(=O)CCC(=O)O)O[C@@H]2O[C@@]3(C)CC[C@H]4[C@H](C)CC[C@@H]1[C@@]24OO3 [ARTESUNATE] |  |  |  |  | 2.6 | 9.3
CC[C@H]1CN2CCc3cc(OC)c(OC)cc3[C@@H]2C[C@@H]1C[C@H]1NCCc2cc(OC)c(OC)cc21 [EMETINE] |  |  | 178 |  |  | 
